Active and inactive are the calls of the source. The calls are words filed in the database; no cut-off is given here.
Legend:
Histamine H3 receptor [1] = biological target: T1, Histamine H3 receptor (Homo sapiens, UniProt Q9Y5N1); experiment: Displacement of [3H]NAMH from human H3R expressed in HEK293T cells incubated for 2 hrs by microbeta scintillation counting analysis; assay type: cell-based
In short: (§1)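 Homogenates of HEK293T cells transiently expressing hH3R or mH3R, harvested 48 h post-transfection, incubated with 2 nM [3H]NAMH and increasing unlabeled ligand in 50 mM Tris–HCl pH 7.4, 2 h at 25 °C. Rapid filtration over 0.5% PEI-coated GF/C filters, scintillation counting. One-site fit; IC50 converted to pKi by Cheng–Prusoff; three experiments in triplicate.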

Histamine H3 receptor [2] = biological target: T1, Histamine H3 receptor; experiment: Agonist activity at human H3R expressed on HEK293T cells assessed as inhibition of forskolin-induced CRE-driven luciferase activity co-incubated with forskolin for 6 hrs and measured after 30 mins by CRE-luciferase reporter gene assay; assay type: functional
In short: (§2)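 HEK293T cells transiently transfected (PEI method) in suspension with receptor cDNA (1000 ng), CRE-luciferase (2500 ng) and empty pcDEF3; 50.000 cells/well on poly-L-lysine, grown 24 h. Stimulated with increasing ligand concentrations plus 1 μM forskolin, 37 °C, 5% CO2, 6 h. Luciferase reagent (ATP, D-luciferin) added, luminescence read after 30 min at 37 °C. Nonlinear regression; α relative to histamine; three experiments in triplicate.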

Histamine H3 receptor [3] = biological target: T1, Histamine H3 receptor; experiment: Intrinsic activity at human H3R expressed on HEK293T cells assessed as activation of forskolin-induced CRE-driven luciferase activity co-incubated with forskolin for 6 hrs and measured after 30 mins by CRE-luciferase reporter gene assay relative to histamine; assay type: functional; in short: as §2
Histamine H3 receptor [4] = biological target: T1, Histamine H3 receptor; experiment: Agonist activity at human H3R expressed on HEK293T cells by [35S]GTPgammaS binding assay; assay type: functional
In short: (§3)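 [35S]GTPγS accumulation measured on homogenates of HEK293T cells transiently expressing hH3R, with increasing ligand concentrations; α expressed relative to histamine. At least three experiments in triplicate.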

Histamine H3 receptor [5] = biological target: T1, Histamine H3 receptor; experiment: Intrisic activity at human H3R expressed on HEK293T cells by [35S]GTPgammaS binding assay relative to histamine; assay type: functional; in short: as §3
Histamine H4 receptor [6] = biological target: T2, Histamine H4 receptor (Homo sapiens, UniProt Q9H3N8); experiment: Agonist activity at human H4R expressed on HEK293T cells assessed as inhibition of forskolin-induced CRE-driven luciferase activity co-incubated with forskolin for 6 hrs and measured after 30 mins by CRE-luciferase reporter gene assay; assay type: functional; in short: as §2
T2 sequence (Q9H3N8 whole entry): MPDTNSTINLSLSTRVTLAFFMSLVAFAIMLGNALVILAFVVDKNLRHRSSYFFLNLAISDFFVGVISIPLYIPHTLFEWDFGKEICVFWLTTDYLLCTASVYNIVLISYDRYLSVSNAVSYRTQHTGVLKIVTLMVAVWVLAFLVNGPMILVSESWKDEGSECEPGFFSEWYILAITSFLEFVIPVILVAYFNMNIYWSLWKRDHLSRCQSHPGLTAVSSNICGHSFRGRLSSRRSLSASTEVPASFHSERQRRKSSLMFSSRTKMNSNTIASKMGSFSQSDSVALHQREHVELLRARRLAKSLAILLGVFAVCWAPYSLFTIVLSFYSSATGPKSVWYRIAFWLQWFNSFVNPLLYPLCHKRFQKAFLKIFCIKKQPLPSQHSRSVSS

Histamine H4 receptor [7] = biological target: T2, Histamine H4 receptor; experiment: Intrinsic activity at human H4R expressed on HEK293T cells assessed as activation of forskolin-induced CRE-driven luciferase activity co-incubated with forskolin for 6 hrs and measured after 30 mins by CRE-luciferase reporter gene assay relative to histamine; assay type: functional; in short: as §2
[8] = biological target: Histamine H2 receptor (Homo sapiens) (UniProt P25021); experiment: Agonist activity at human H2R expressed on HEK293T cells assessed as inhibition of forskolin-induced CRE-driven luciferase activity up to 10 uM pre-incubated with forskolin for 6 hrs and measured after 30 mins by luciferase reporter gene assay; assay type: functional
Chain of Histamine H2 receptor (Homo sapiens) (P25021 whole entry): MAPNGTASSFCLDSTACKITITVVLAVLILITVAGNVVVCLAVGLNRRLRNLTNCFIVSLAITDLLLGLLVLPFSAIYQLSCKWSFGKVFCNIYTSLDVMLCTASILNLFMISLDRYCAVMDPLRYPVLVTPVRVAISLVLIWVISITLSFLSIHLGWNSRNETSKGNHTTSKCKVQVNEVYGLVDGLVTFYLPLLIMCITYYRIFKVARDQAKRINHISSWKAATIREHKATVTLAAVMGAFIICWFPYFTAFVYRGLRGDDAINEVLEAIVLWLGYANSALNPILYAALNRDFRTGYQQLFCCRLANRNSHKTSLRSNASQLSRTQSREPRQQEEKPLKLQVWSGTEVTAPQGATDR
In short: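 HEK293T cells transfected in suspension with H2R cDNA (2500 ng), CRE-luciferase (2500 ng) and empty pcDEF3; 50.000 cells/well, grown 24 h before ligand stimulation. Luminescence read 30 min after luciferase reagent (ATP, D-luciferin) at 37 °C. Dose–response curves fitted by nonlinear regression.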

[9] = biological target: Histamine H3 receptor (Mus musculus) (UniProt P58406); experiment: Intrinsic activity at mouse H3R expressed on HEK293T cells assessed as activation of forskolin-induced CRE-luciferase reporter gene activity co-incubated with forskolin for 6 hrs and measured after 30 mins by luciferase reporter gene assay; assay type: functional; in short: as §2
Chain of Histamine H3 receptor (Mus musculus) (P58406 whole entry): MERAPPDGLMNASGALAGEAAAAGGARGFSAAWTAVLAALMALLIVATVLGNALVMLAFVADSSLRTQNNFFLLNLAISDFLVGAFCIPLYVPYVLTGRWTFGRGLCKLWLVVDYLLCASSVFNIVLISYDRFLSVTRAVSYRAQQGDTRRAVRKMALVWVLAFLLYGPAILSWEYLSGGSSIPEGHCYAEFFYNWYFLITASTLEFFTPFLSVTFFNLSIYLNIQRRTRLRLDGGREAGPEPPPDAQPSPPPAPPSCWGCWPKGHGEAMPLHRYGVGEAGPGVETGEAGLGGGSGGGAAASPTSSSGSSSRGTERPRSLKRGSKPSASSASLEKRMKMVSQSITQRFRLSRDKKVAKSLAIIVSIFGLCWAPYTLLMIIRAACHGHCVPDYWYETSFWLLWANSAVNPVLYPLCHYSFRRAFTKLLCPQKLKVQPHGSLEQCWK

Histamine H3 receptor [10] = biological target: T3, Histamine H3 receptor (Mus musculus, UniProt P58406); experiment: Displacement of [3H]NAMH from mouse H3R expressed in HEK293T cells incubated for 2 hrs by microbeta scintillation counting analysis; assay type: cell-based; in short: as §1
T3 sequence (P58406 whole entry): as above

Histamine H4 receptor [11] = biological target: T4, Histamine H4 receptor (Mus musculus, UniProt Q91ZY2); experiment: Displacement of [3H]histamine from mouse H4R expressed in HEK293T cells incubated for 2 hrs by microbeta scintillation counting analysis; assay type: cell-based
T4 sequence (Q91ZY2 whole entry): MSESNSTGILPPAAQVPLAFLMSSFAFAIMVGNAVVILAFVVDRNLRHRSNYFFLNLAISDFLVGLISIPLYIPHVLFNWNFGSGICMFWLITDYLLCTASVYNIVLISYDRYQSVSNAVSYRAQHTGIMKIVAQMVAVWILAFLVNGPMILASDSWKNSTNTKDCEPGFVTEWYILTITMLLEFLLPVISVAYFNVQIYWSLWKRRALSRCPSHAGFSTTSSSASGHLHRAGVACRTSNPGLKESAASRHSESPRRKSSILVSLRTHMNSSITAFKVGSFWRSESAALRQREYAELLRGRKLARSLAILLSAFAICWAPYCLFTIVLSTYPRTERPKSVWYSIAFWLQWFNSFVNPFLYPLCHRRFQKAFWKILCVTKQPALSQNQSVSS
In short: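 mH4R-expressing HEK293T homogenates incubated with 30 nM [3H]histamine and increasing unlabeled ligand in 50 mM Tris–HCl pH 7.4, 2 h at 25 °C. Filtered over 0.5% PEI-coated GF/C filters; bound radioactivity counted. One-site fit, Cheng–Prusoff conversion to pKi.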

Histamine H3 receptor [12] = biological target: T3, Histamine H3 receptor; experiment: Agonist activity at mouse H3R expressed on HEK293T cells assessed as inhibition of forskolin-induced CRE-driven luciferase activity co-incubated with forskolin for 6 hrs and measured after 30 mins by luciferase reporter gene assay; assay type: functional; in short: as §2
Histamine H4 receptor [13] = biological target: T4, Histamine H4 receptor; experiment: Agonist activity at mouse H4R expressed on HEK293T cells assessed as inhibition of forskolin-induced CRE-driven luciferase activity co-incubated with forskolin for 6 hrs and measured after 30 mins by luciferase reporter gene assay; assay type: functional; in short: as §2
[14] = biological target: T5, Histamine H4 receptor (Mus musculus) (UniProt Q91ZY2); experiment: Intrinsic activity at mouse H4R expressed on HEK293T cells assessed as activation of forskolin-induced CRE-luciferase reporter gene activity co-incubated with forskolin for 6 hrs and measured after 30 mins by luciferase reporter gene assay; assay type: functional; in short: as §2
T5 sequence (whole entry): T4 sequence (Q91ZY2 whole entry)

[15] = Half life in rat liver microsomes at 50 uM measured up to 45 mins by UPLC/MS analysis; assay type: ADME, Microsome; conditions: 0.75 h
[16] = Intrinsic clearance in rat liver microsomes at 50 uM measured up to 45 mins by UPLC/MS analysis; assay type: ADME, Microsome; conditions: read-out: CLH
[17] = Half life in mouse liver microsomes at 50 uM measured up to 45 mins by UPLC/MS analysis; assay type: ADME, Microsome
[18] = Intrinsic clearance in mouse liver microsomes at 50 uM measured up to 45 mins by UPLC/MS analysis; assay type: ADME, Microsome; conditions: read-out: CLH
Cytochrome P450 3A4 = Cytochrome P450 3A4 (Homo sapiens, UniProt P08684); experiment: Inhibition of human CYP3A4 expressed in baculovirus infected insect cells using beetle D-luciferin as substrate preincubated for 30 mins followed by NADPH addition and measured after 30 mins by CYP450-Glo assay; assay type: ADME
Chain of Cytochrome P450 3A4 (P08684 whole entry): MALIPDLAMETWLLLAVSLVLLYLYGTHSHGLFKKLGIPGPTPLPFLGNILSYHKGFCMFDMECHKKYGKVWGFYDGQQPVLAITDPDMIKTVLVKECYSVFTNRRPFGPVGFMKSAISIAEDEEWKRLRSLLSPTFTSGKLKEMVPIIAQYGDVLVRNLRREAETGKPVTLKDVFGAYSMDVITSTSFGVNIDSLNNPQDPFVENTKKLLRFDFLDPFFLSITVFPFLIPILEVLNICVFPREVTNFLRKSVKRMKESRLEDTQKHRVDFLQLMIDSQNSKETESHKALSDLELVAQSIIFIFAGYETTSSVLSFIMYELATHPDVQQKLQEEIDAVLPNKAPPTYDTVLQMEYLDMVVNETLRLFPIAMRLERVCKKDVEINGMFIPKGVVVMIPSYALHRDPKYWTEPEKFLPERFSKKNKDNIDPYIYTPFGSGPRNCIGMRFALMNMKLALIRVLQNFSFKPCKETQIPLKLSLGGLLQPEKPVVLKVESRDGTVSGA

Cytochrome P450 2D6 = Cytochrome P450 2D6 (Homo sapiens, UniProt P10635); experiment: Inhibition of human CYP2D6 expressed in baculovirus infected insect cells using beetle D-luciferin as substrate preincubated for 30 mins followed by NADPH addition and measured after 30 mins by CYP450-Glo assay; assay type: ADME
Chain of Cytochrome P450 2D6 (P10635 whole entry): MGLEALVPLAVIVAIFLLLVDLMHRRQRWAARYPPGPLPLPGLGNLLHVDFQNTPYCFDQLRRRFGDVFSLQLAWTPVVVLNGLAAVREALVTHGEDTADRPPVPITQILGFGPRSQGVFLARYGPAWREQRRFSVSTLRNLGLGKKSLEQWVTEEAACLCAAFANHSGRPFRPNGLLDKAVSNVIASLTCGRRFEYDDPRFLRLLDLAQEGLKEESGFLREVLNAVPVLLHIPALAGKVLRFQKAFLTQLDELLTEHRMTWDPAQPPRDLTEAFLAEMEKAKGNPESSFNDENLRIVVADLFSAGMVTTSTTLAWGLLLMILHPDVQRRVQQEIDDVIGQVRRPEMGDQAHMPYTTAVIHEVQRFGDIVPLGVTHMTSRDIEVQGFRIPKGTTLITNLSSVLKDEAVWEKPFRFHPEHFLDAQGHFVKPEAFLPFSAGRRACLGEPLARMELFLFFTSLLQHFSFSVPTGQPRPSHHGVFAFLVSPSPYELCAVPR

Cytochrome P450 2C9 = Cytochrome P450 2C9 (Homo sapiens, UniProt P11712); experiment: Inhibition of human CYP2C9 expressed in baculovirus infected insect cells using beetle D-luciferin as substrate preincubated for 30 mins followed by NADPH addition and measured after 30 mins by CYP450-Glo assay; assay type: ADME
Chain of Cytochrome P450 2C9 (P11712 whole entry): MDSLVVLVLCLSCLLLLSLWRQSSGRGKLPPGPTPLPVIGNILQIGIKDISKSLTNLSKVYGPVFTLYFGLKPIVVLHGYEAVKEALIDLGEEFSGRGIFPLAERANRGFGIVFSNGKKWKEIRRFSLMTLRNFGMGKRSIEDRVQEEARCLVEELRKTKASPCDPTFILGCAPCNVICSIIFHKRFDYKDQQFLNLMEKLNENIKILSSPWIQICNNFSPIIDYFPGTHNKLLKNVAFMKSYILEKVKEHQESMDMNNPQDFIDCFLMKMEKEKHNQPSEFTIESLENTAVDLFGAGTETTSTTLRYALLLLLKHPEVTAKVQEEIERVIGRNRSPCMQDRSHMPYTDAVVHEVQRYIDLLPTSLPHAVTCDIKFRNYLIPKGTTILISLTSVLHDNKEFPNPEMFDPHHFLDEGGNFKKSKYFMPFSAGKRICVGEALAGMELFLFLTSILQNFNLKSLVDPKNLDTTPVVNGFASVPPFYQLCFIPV

Mus musculus [19] = experiment: Effect on social recognition in C57Bl6 mouse assessed as change in time spent in exploring cage at 5 mg/kg, ip administered 30 mins prior to training trial; assay type: ADME, organism-based; conditions: in vivo, 0.5 h
In short: (§4)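 Male C57Bl6 mice, 8–9 weeks. Session 1: 10 min arena habituation with two empty wire cups. 24 h later, 10 min with juvenile (4–5 weeks) under one cup; 1 h later, 10 min test with familiar plus novel juvenile. 5 mg/kg or vehicle i.p. 30 min before second session. Blind video scoring of exploration; sociability and discrimination indices; 10–11 mice/group.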

Mus musculus [20] = experiment: Effect on social recognition in C57Bl6 mouse assessed as change in behavior at 5 mg/kg, ip administered 30 mins prior to training trial; assay type: ADME, organism-based; conditions: in vivo, 0.5 h; in short: as §4
Mus musculus [21] = experiment: Effect on social recognition in C57Bl6 mouse assessed as change in time spent with familiar juvenile at 5 mg/kg, ip administered 30 mins prior to training trial; assay type: ADME, organism-based; conditions: in vivo, 0.5 h; in short: as §4
Mus musculus [22] = experiment: Effect on social recognition in C57Bl6 mouse assessed as change in time spent with novel juvenile at 5 mg/kg, ip administered 30 mins prior to training trial; assay type: ADME, organism-based; conditions: in vivo, 0.5 h; in short: as §4
Histamine H4 receptor [23] = biological target: T2, Histamine H4 receptor; experiment: Displacement of [3H]histamine from human H4R expressed in HEK293T cells incubated for 2 hrs by microbeta scintillation counting analysis

T1 sequence (Q9Y5N1 whole entry): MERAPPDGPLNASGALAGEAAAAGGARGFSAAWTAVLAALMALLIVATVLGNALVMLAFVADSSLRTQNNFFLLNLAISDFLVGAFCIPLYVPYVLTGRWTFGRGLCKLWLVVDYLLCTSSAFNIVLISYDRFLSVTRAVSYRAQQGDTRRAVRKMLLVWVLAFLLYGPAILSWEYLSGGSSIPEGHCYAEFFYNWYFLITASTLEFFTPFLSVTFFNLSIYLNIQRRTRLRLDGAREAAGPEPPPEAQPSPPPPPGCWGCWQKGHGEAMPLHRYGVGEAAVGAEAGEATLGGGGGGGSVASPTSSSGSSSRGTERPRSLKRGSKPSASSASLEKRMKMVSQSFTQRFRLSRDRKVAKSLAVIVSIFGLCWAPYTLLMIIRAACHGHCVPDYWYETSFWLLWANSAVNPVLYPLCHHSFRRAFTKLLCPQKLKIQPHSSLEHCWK

CCc1cc(N2CC(NC)C2)nc(N)n1
Ki (Histamine H3 receptor [1]): 50.1 nM | EC50 (Histamine H3 receptor [2]): 25.1 nM | Intrinsic activity (Histamine H3 receptor [3]): 0.8

CCNC1CN(c2cc(CC)nc(N)n2)C1
Ki (Histamine H3 receptor [1]): 126 nM | EC50 (Histamine H3 receptor [2]): 31.6 nM | Intrinsic activity (Histamine H3 receptor [3]): 0.9

CN(C)C1CN(c2ccnc(N)n2)C1
Ki (Histamine H3 receptor [1]): 50.1 nM | EC50 (Histamine H3 receptor [2]): 3.98 nM | Intrinsic activity (Histamine H3 receptor [3]): 1

CC(C)c1cc(N2CC(N(C)C)C2)nc(N)n1
Ki (Histamine H3 receptor [1]): 126 nM | EC50 (Histamine H3 receptor [2]): 100 nM | Intrinsic activity (Histamine H3 receptor [3]): 0.4

Cc1cc(N2CC(N(C)C)C2)nc(N)n1
Ki (Histamine H3 receptor [1]): 316 nM | EC50 (Histamine H3 receptor [2]): 39.8 nM | Intrinsic activity (Histamine H3 receptor [3]): 0.9

CCC(C)NC1CN(c2ccnc(N)n2)C1 (racemic)
Ki (Histamine H3 receptor [1]): 12.6 nM | EC50 (Histamine H3 receptor [2]): 2 nM | Intrinsic activity (Histamine H3 receptor [3]): 1.1

CCNC1CN(c2cc(C(C)C)nc(N)n2)C1
Ki (Histamine H3 receptor [1]): 100 nM | EC50 (Histamine H3 receptor [2]): 158 nM | Intrinsic activity (Histamine H3 receptor [3]): 0.3

CCNC1CN(c2ccnc(N)n2)C1
Ki (Histamine H3 receptor [1]): 10 nM | EC50 (Histamine H3 receptor [2]): 0.631 nM | Intrinsic activity (Histamine H3 receptor [3]): 1

Nc1nccc(N2CC(N)C2)n1
Ki (Histamine H3 receptor [1]): 15.8 nM | EC50 (Histamine H3 receptor [2]): 5.01 nM | Intrinsic activity (Histamine H3 receptor [3]): 1.1

Cc1cc(N2CC(N)C2)nc(N)n1
Ki (Histamine H3 receptor [1]): 50.1 nM | EC50 (Histamine H3 receptor [2]): 15.8 nM | Intrinsic activity (Histamine H3 receptor [3]): 0.9

CNC1CN(c2cc(C)nc(N)n2)C1
Ki (Histamine H3 receptor [1]): 31.6 nM | EC50 (Histamine H3 receptor [2]): 10 nM | Intrinsic activity (Histamine H3 receptor [3]): 0.8

CCCNC1CN(c2ccnc(N)n2)C1.O.O=C(O)/C=C/C(=O)O
Ki (Histamine H3 receptor [1]): 3.16 nM | EC50 (Histamine H3 receptor [2]): 0.316 nM | Intrinsic activity (Histamine H3 receptor [3]): 1.2 | EC50 (Histamine H3 receptor [4]): 3.98 nM | Intrinsic activity (Histamine H3 receptor [5]): 0.5 | EC50 (Histamine H4 receptor [6]): 3.16 nM | Intrinsic activity (Histamine H4 receptor [7]): 1.1 | Activity [8]: inactive | Intrinsic activity [9]: 1.2 | Ki (Histamine H3 receptor [10]): 1 nM | Ki (Histamine H4 receptor [11]): 15.8 nM | EC50 (Histamine H3 receptor [12]): 0.1 nM | EC50 (Histamine H4 receptor [13]): 1 nM | Intrinsic activity [14]: 1.1 | t1/2 [15]: 3.98 h | CLint scaled at 50 µM [16]: 7.9 mL/min/kg | half-life at 50 µM [17]: 2.18 h | CLint scaled at 50 µM [18]: 20.7 mL/min/kg | IC50 (Cytochrome P450 3A4): > 25000 nM | IC50 (Cytochrome P450 2D6): > 25000 nM | IC50 (Cytochrome P450 2C9): > 25000 nM | Activity (Mus musculus [19]): Non-Toxic | Activity (Mus musculus [20]): Non-Toxic | Activity (Mus musculus [21]): Non-Toxic | Activity (Mus musculus [22]): Non-Toxic | Ki (Histamine H4 receptor [23]): 7.94 nM

Reference: ChEMBL document CHEMBL4354817, “4-(3-Aminoazetidin-1-yl)pyrimidin-2-amines as High-Affinity Non-imidazole Histamine H3 Receptor Agonists with in Vivo Central Nervous System Activity” (J Med Chem, 2019)
